We go through four compounds from ChEMBL document CHEMBL1124220 (J Med Chem, 1988).

What all share (format): functional
The test system of assay [1] is Rattus norvegicus. Nature of the assay: In vivo angiotensin II like activity was measured in rat blood pressure assay expressed as percent activity relative to A II.
Assay [2] relates to Rattus norvegicus. Briefly: Antagonist activity ID50 was measured in vivo in the rat blood pressure assay. Put shortly: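 Rat blood pressure in vivo, 250-g rats, compound given by infusion. AII dose-response curves measured before and during the infusion. ID50 expressed as ng/rat per min. Mean of at least five tests with standard error.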
The subject of assay [3] is Rattus norvegicus. Briefly: In vivo agonist angiotensin II like activity was measured in rat blood pressure increase by a 1 ug iv injection. The method in brief:
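Rat blood pressure in vivo. Residual AII-like activity read as the pressor rise (mmHg) after a 1-μg intravenous bolus of compound. Mean of at least five tests with standard error.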

The next assay is filed under the species Oryctolagus cuniculus. Briefly: In vitro agonist angiotensin II like activity was measured in the rabbit aorta strip assay. The method in brief:
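Isolated rabbit aortic strips in vitro. Agonist (AII-like) activity expressed as percent of the activity of AII.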

SMILES strings stand for the structures. Non-standard residues stand in square brackets, D forms with d. Residues, ends and D or L forms follow the SMILES beside them. Sar = CNCC(=O)O

Consider `CC[C@H](C)[C@H](NC(=O)[C@H](Cc1ccc(O)cc1)NC(=O)[C@@H](NC(=O)[C@@H](N)CCCCN=C(N)N)C(C)C)C(=O)N[C@@H](Cc1c[nH]cn1)C(=O)N1CCC[C@H]1C(=O)N[C@@H](Cc1ccccc1)C(=O)O`, for which the Activity in the assay on Rattus norvegicus [1] is 2.07%.

In the case of `CC[C@@H](N)C(=O)N[C@H](C(=O)N[C@@H](Cc1ccc(O)cc1)C(=O)N[C@H](C(=O)N[C@@H](Cc1c[nH]cn1)C(=O)N1CCC[C@H]1C(=O)N[C@@H](Cc1ccccc1)C(=O)O)[C@@H](C)CC)C(C)C`, the Activity in the assay on Rattus norvegicus [1] came to 22%.

Turning to `CC[C@H](C)[C@H](NC(=O)[C@H](Cc1ccc(O)cc1)NC(=O)[C@@H](NC(=O)[C@H](C)NC(=O)[C@@H](N)CC(=O)O)C(C)C)C(=O)N[C@@H](Cc1c[nH]cn1)C(=O)N1CCC[C@H]1C(=O)N[C@@H](Cc1ccccc1)C(=O)O` (H-DAVYIHPF-OH), the Activity in the assay with Rattus norvegicus [1] stood at 7.7%.

Regarding `CC[C@H](C)[C@H](NC(=O)[C@@H]1CCCN1C(=O)[C@H](Cc1c[nH]cn1)NC(=O)[C@@H](NC(=O)[C@H](Cc1ccc(O)cc1)NC(=O)[C@@H](NC(=O)CN(C)C(=O)CNC)C(C)C)[C@@H](C)CC)C(=O)O` (H-[Sar][Sar]VYIHPI-OH), in the assay with Rattus norvegicus [2], the ID50 worked out at 150 ng min-1 rat-1. This compound had a BP increase in the assay with Rattus norvegicus [3] of 8.5 mmHg. The compound further returned an Activity in the assay filed under Oryctolagus cuniculus of 0%.
